This is an account of results in ChEMBL document CHEMBL1137203, “Anti-AIDS agents. 60. Substituted 3'R,4'R-di-O-(-)-camphanoyl-2',2'-dimethyldihydropyrano[2,3-f]chromone (DCP) analogues as potent anti-HIV agents” (J Med Chem, 2004).

Data set [1] relates to Human immunodeficiency virus 1. Kind of data set: Effective concentration against HIV IIIB replication in H9 lymphocytes.
Data set [2] in a line: Inhibitory concentration against HIV-I RTMDR1 in MT-4 cells. In kind it is functional, cell-based, Human immunodeficiency virus 1. The conditions noted are these: mt4.
Data set [3] relates to Human immunodeficiency virus 3. Put plainly: Inhibitory concentration against HIV IIIB replication in H9 lymphocytes. In kind it is functional, organism-based, human immunodeficiency virus type IIIB. The conditions noted are these: Human immunodeficiency virus 1.
Data set [4] in a line: Effective concentration against HIV-I RTMDR1 in MT-4 cells. The format is functional, cell-based, human immunodeficiency virus type i. The conditions noted are these: mt4. Put shortly: (§1)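 MT4 cells (6 × 10⁵ cells/mL) were infected with diluted HIV-1 RTMDR1/MT2 stock (RT mutations L74V, M41L, V106A, T215Y) at MOI 0.001 TCID₅₀/cell. Compounds were added at various concentrations in RPMI 1640 with 10% FBS, then incubated at 37 °C in humidified CO₂. Medium containing compound was replenished on day 2. p24 in day-4 supernatants was measured by ELISA.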

Data set [5] is described as follows: Therapeutic index was determined. The conditions noted are these: for selectivity ratio: read-out: TI.
Data set [6] can be described thus: Effective concentration against HIV-I RTMDR1 in MT-4 cells; NS=No suppression at 10 ug/ml. The conditions noted are these: mt4. The format is functional, cell-based, human immunodeficiency virus type i. An outline of the steps: as §1

SMILES strings stand for the structures. Several values for one entry are separate records, joined by “and”; a condition that tells them apart may be missing. Identical values can stand only once. Some results are limits rather than exact numbers.

For orientation: EC50 means the concentration needed to bring the measured effect to its halfway point. A high value points to a less potent agent. By IC50 is commonly meant the concentration needed to halve the response being measured. Take `CCCc1cc(=O)c2ccc3c(c2o1)[C@@H](OC(=O)C12CCC(C)(C(=O)O1)C2(C)C)[C@@H](OC(=O)C12CCC(C)(C(=O)O1)C2(C)C)C(C)(C)O3` (some centres not stated): the EC50 in data set [1] came to 0.02 µM; in data set [4], 0.14 µM. Besides, the IC50 in data set [2] was 37.6 µM; in data set [3], more than 37.6 µM.

Consider `CCOCc1cc(=O)c2ccc3c(c2o1)[C@@H](OC(=O)C12CCC(C)(C(=O)O1)C2(C)C)[C@@H](OC(=O)C(C)C)C(C)(C)O3` (some centres not stated), for which the EC50 in data set [1] was determined as 0.62 µM; in data set [4], 1.09 µM. In addition, the IC50 is more than 17.5 µM in data set [2] and more than 43.9 µM in data set [3].

For the compound `Cc1cc(=O)c2ccc3c(c2o1)[C@@H](OC(=O)C12CCC(C)(C(=O)O1)C2(C)C)[C@@H](OC(=O)C12CCC(C)(C(=O)O1)C2(C)C)C(C)(C)O3` (some centres not stated), the EC50 in data set [1] was 0.0031 µM; in data set [4], 0.19 µM. In data set [5], this compound yielded a TI of 8600. The selectivity ratio in data set [5] is 62.5. Further, the figures for the IC50 in data set [2] and in data set [3] were 11.8 µM and 27.3 µM, respectively.

Consider `CC(C)C(=O)O[C@@H]1[C@H](OC(=O)C23CCC(C)(C(=O)O2)C3(C)C)c2c(ccc3c(=O)cc(-c4ccccc4)oc23)OC1(C)C` (some centres not stated), for which the half-maximal effective concentration (EC50) in data set [1] is 1.68 µM; in data set [6] it was “No suppression”. Further, the selectivity ratio in data set [5] came to 25.3. For the same compound, the half-maximal inhibitory concentration (IC50) in data set [3] is more than 42.5 µM.

With `CC(C)c1cc(=O)c2ccc3c(c2o1)[C@@H](OC(=O)C12CCC(C)(C(=O)O1)C2(C)C)[C@@H](OC(=O)C12CCC(C)(C(=O)O1)C2(C)C)C(C)(C)O3` (some centres not stated), the concentration giving a half-maximal response (EC50) was 0.07 µM in data set [1] and 0.14 µM in data set [4]. This compound had a TI in data set [5] of 483. In data set [5], the selectivity ratio was more than 111. Also, the half-inhibitory concentration (IC50) is more than 15 µM in data set [2] and 33.4 µM in data set [3].

In the case of `Cc1cn([C@H]2C[C@H](N=[N+]=[N-])[C@@H](CO)O2)c(=O)[nH]c1=O` [ZIDOVUDINE], the values for the EC50 in data set [1] and in data set [4] were 0.04 µM and 0.1 µM, respectively. The values for the IC50 in data set [2] and in data set [3] were more than 37.5 µM and 1870 µM, respectively.

With `Cc1cc(=O)c2ccc3c(c2o1)[C@@H](OC(=O)C12CCC(C)(C(=O)O1)C2(C)C)[C@@H](OC(=O)C(C)C)C(C)(C)O3` (some centres not stated), the EC50 in data set [1] stood at 0.88 µM; in data set [4], 0.3 µM. For the same compound, in data set [5], the TI came out at 56.3. Besides, in data set [5], the selectivity ratio was found to be 46. The IC50 in data set [2] stood at 17.1 µM; in data set [3] it was 40.7 µM.

In the case of `Cc1cc(=O)oc2c3c(ccc12)OC(C)(C)[C@H](OC(=O)C12CCC(C)(C(=O)O1)C2(C)C)[C@@H]3OC(=O)C12CCC(C)(C(=O)O1)C2(C)C` (some centres not stated), the concentration for a half-maximal effect (EC50) in data set [1] was found to be 0.0059 µM; in data set [4] it was 9.43 µM. In addition, the IC50 is more than 15.7 µM in data set [2] and more than 39.3 µM in data set [3].

With `CC1(C)Oc2ccc3c(=O)c(-c4ccccc4)coc3c2[C@@H](OC(=O)C23CCC(C)(C(=O)O2)C3(C)C)[C@H]1OC(=O)C12CCC(C)(C(=O)O1)C2(C)C` (some centres not stated), the concentration for a half-maximal effect (EC50) in data set [1] was 1.54 µM; in data set [6] it was “No suppression”. The selectivity ratio in data set [5] is 23.3. For the same compound, the IC50 in data set [3] is more than 35.8 µM.

Regarding `CC(=O)O[C@@H]1[C@H](OC(=O)C23CCC(C)(C(=O)O2)C3(C)C)c2c(ccc3c(=O)cc(C)oc23)OC1(C)C` (some centres not stated), the results for the EC50 in data set [1] and in data set [4] were 2.29 µM and 2.2 µM, respectively. For the same compound, the TI in data set [5] is on record as 18.2. Also, the selectivity ratio in data set [5] is 21.9. Besides, the IC50 in data set [2] was more than 40.2 µM; in data set [3], more than 50 µM.

In the case of `CCc1cc(=O)c2ccc3c(c2o1)[C@@H](OC(=O)C12CCC(C)(C(=O)O1)C2(C)C)[C@@H](OC(=O)C12CCC(C)(C(=O)O1)C2(C)C)C(C)(C)O3` (some centres not stated), the concentration for a half-maximal effect (EC50) in data set [1] was determined as 0.00032 µM; in data set [4], 0.06 µM. Besides, the IC50 in data set [2] was 43.1 µM; in data set [3] it was 37.2 µM.

For the compound `CC1(C)Oc2ccc3ccc(=O)oc3c2[C@@H](OC(=O)C23CCC(C)(C(=O)O2)C3(C)C)[C@H]1OC(=O)C12CCC(C)(C(=O)O1)C2(C)C` (some centres not stated), the EC50 in data set [1] turned out to be 0.04 µM; in data set [4], 12.1 µM. The 50% inhibitory concentration (IC50) in data set [2] and in data set [3] was more than 16.1 µM in each case.

For `CC1(C)Oc2ccc3c(=O)ccoc3c2[C@@H](OC(=O)C23CCC(C)(C(=O)O2)C3(C)C)[C@H]1OC(=O)C12CCC(C)(C(=O)O1)C2(C)C` (some centres not stated), the concentration giving a half-maximal response (EC50) was 0.0013 µM in data set [1] and “No suppression” in data set [6]. In addition, in data set [5], the selectivity ratio came to 11100. This compound had a half-maximal inhibitory concentration (IC50) in data set [3] of 14.2 µM.

Regarding `CC(=O)O[C@@H]1[C@H](OC(=O)C23CCC(C)(C(=O)O2)C3(C)C)c2c(ccc3c(=O)cc(-c4ccccc4)oc23)OC1(C)C` (some centres not stated), the figures for the EC50 in data set [1] and in data set [4] were 2.24 µM and 4.46 µM, respectively. Further, the values for the IC50 in data set [2] and in data set [3] were 6.25 µM and more than 44.6 µM, respectively.

With `CCc1cc(=O)c2ccc3c(c2o1)[C@@H](OC(=O)C12CCC(C)(C(=O)O1)C2(C)C)[C@@H](OC(=O)C(C)C)C(C)(C)O3` (some centres not stated), the values for the EC50 in data set [1] and in data set [4] were 0.25 µM and 0.28 µM, respectively. Moreover, the TI in data set [5] is 182 and > 66.7. Besides, the concentration for half-maximal inhibition (IC50) in data set [2] is more than 18.5 µM; in data set [3] it was more than 46.3 µM.

`Cc1cc(=O)c2ccc3c(c2o1)[C@@H](OC(=O)C12CCC(C)(C(=O)O1)C2(C)C)[C@@H](OC(=O)CC(C)C)C(C)(C)O3` (some centres not stated): the EC50 in data set [1] amounted to 0.0057 µM; in data set [4] it was 0.59 µM. Also, the figures for the IC50 in data set [2] and in data set [3] were 13 µM and more than 32.2 µM, respectively.

Consider `CCOCc1cc(=O)c2ccc3c(c2o1)[C@@H](OC(=O)C12CCC(C)(C(=O)O1)C2(C)C)[C@@H](OC(=O)C12CCC(C)(C(=O)O1)C2(C)C)C(C)(C)O3` (some centres not stated), for which the concentration giving a half-maximal response (EC50) in data set [1] stood at 0.1 µM; in data set [4], 0.37 µM. In addition, the TI in data set [5] turned out to be 151. Besides, the selectivity ratio in data set [5] was more than 34. Moreover, the IC50 in data set [2] is more than 12.5 µM; in data set [3], 15.1 µM.

For the compound `CCc1cc(=O)c2cc(C(C)(C)C)c3c(c2o1)[C@@H](OC(=O)C12CCC(C)(C(=O)O1)C2(C)C)[C@@H](OC(=O)C12CCC(C)(C(=O)O1)C2(C)C)C(C)(C)O3` (some centres not stated), the concentration giving a half-maximal response (EC50) in data set [1] was determined as 1.62 µM; in data set [4], 7.36 µM. For the same compound, the results for the IC50 in data set [2] and in data set [3] were more than 14.2 µM and 35.4 µM, respectively.

In the case of `CC1(C)Oc2ccc3c(=O)cc(-c4ccccc4)oc3c2[C@@H](OC(=O)C23CCC(C)(C(=O)O2)C3(C)C)[C@H]1OC(=O)C12CCC(C)(C(=O)O1)C2(C)C` (some centres not stated), the EC50 in data set [1] was 0.12 µM; in data set [4] it was 0.17 µM. Besides, the TI in data set [5] is given as 71. For the same compound, the selectivity ratio in data set [5] is more than 277. Besides, the 50% inhibitory concentration (IC50) is 12.2 µM in data set [2] and more than 35.8 µM in data set [3].

As for `Cc1coc2c3c(ccc2c1=O)OC(C)(C)[C@H](OC(=O)C12CCC(C)(C(=O)O1)C2(C)C)[C@@H]3OC(=O)C12CCC(C)(C(=O)O1)C2(C)C` (some centres not stated), the values for the EC50 in data set [1] and in data set [4] were 0.00099 µM and 1.28 µM, respectively. Further, the figures for the IC50 in data set [2] and in data set [3] were 3.14 µM and 14.7 µM, respectively.

On to `Cc1oc2c3c(ccc2c(=O)c1C)OC(C)(C)[C@H](OC(=O)C12CCC(C)(C(=O)O1)C2(C)C)[C@@H]3OC(=O)C12CCC(C)(C(=O)O1)C2(C)C` (some centres not stated), for which the EC50 was 0.007 µM in data set [1] and 0.31 µM in data set [4]. The 50% inhibitory concentration (IC50) in data set [2] is 4.72 µM; in data set [3], 11.3 µM.
